In assay [1] the test system is Mus musculus. Put plainly: In vivo inhibition of IDO1/2/TDO in C57BL/6 mouse assessed as decrease in LPS-stimulated kynurenine pathway by measuring increase in serum tryptophan level at 60 mg/kg, ig pretreated for 24 hrs with Escherichia coli LPS followed by compound treatment measured at 24 hrs post-treatment by HPLC analysis. The class given is functional, organism-based. The procedure, abridged: (§1)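 C57BL/6 mice were given ip saline or E. coli LPS 5 mg/kg. 24 h later they received ig 60 mg/kg compound or 0.5% CMC-Na. Blood was taken at 1, 6, 12, 24 and 30 h after dosing. Serum Trp and Kyn were measured by HPLC and the Kyn/Trp ratio calculated. n = 3–5 mice/group.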

The target in assay [2] is T1, Tryptophan 2,3-dioxygenase (Homo sapiens, UniProt P48775). Put plainly: Binding affinity to human TDO at 200 uM by STD NMR spectrometry analysis.
Target sequence in this assay (P48775 whole entry, looked up): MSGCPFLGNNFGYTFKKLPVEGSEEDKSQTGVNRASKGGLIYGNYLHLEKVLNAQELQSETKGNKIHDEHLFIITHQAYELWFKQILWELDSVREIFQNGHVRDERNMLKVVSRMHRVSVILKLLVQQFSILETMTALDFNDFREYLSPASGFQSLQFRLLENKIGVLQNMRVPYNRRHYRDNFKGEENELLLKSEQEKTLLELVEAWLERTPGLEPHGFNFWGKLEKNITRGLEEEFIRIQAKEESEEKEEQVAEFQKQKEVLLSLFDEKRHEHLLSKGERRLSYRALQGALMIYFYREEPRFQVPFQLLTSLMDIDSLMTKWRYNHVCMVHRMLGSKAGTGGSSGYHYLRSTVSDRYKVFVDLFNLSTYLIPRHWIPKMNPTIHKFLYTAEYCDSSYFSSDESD
Assay [3] concerns Mus musculus. Put plainly: In vivo blockade of kynurenine pathway in Kunming mouse implanted with mouse H22 cells assessed as increase in tryptophan level in serum at 45 mg/kg, po qd for 2 weeks by HPLC analysis. The format is functional, organism-based. The procedure, abridged:
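H22 tumor-bearing Kunming mice received oral dosing once daily in 0.5% CMC-Na for 2 weeks. Serum Trp and Kyn were measured by HPLC on a C18 column with 15 mM sodium acetate (pH 3.6) containing 4% acetonitrile, UV detection at 280 and 360 nm. Kyn/Trp ratio calculated. n = 9–10/group.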

Assay [4] deals with H22. The experiment in a line: Antitumor activity against mouse H22 cells implanted in Kunming mouse assessed as reduction in tumor weight at 45 mg/kg, po qd administered for 2 weeks and measured post-treatment relative to control. The class given is functional. On the set-up: scale not given: the % may be the effect or the level left. The procedure, abridged: (§2)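 Tumor cells (LLC, or H22 ascites cells after two intraperitoneal passages in Kunming mice) injected sc into the right forelimb at 2 × 10⁶ per mouse, in female 6–8-week C57BL/6 or Kunming mice. Oral dosing once daily began at 5 mm tumor diameter and continued 2 weeks. Vehicle was 0.5% CMC-Na. Volume was read by caliper every 2 days as long × short²/2. Tumors were weighed at sacrifice. n = 9–10/group.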

The test system of assay [5] is Mus musculus. The experiment in a line: In vivo inhibition of IDO1/2/TDO in C57BL/6 mouse assessed as decrease in LPS-stimulated kynurenine pathway by measuring increase in serum tryptophan level at 60 mg/kg, ig pretreated for 24 hrs with Escherichia coli LPS followed by compound treatment measured at 12 hrs post-treatment by HPLC analysis. The format is functional, organism-based. A digest of the protocol:
as §1

Assay [6] has as its system Rattus norvegicus. Put plainly: In vivo inhibition of IDO1/2/TDO in Sprague-Dawley rat assessed as decrease in kynurenine level in lung at 30 mg/kg, ig administered as single dose by LC-MS analysis. The format is functional, organism-based. The procedure, abridged:
(§3)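 Naive SD rats received a single ig dose of 30 mg/kg in 0.5% CMC-Na, with vehicle as control. Lungs were dissected and Trp and Kyn quantified by LC–MS, with the Kyn/Trp ratio calculated. n = 3–4 rats/group.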

The subject of assay [7] is Lewis lung carcinoma cell line. The experiment in a line: Antitumor activity against mouse LLC cells implanted in C57BL/6 mouse assessed as tumor regression at 45 mg/kg, po qd administered for 2 weeks and measured post-treatment. The format is functional, organism-based. A digest of the protocol:
as §2

The subject of assay [8] is Mus musculus. The experiment in a line: In vivo blockade of kynurenine pathway in C57BL/6 mouse implanted with mouse LLC cells assessed as decrease in kynurenine level in tumor at 45 mg/kg, po qd for 2 weeks by LC-MS analysis. The format is functional, organism-based. A digest of the protocol: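 LLC tumor-bearing C57BL/6 mice received oral dosing once daily in 0.5% CMC-Na for 2 weeks. Tumors were dissected and Trp and Kyn measured by LC–MS on a C18 column with acetonitrile/0.1% formic acid gradient (5–80%), positive ion mode, m/z 205 (Trp) and 209 (Kyn), metronidazole internal standard. Kyn/Trp ratio calculated. n = 4–6/group.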

Assay [9] relates to Lewis lung carcinoma cell line. The experiment in a line: Antitumor activity against mouse LLC cells implanted in C57BL/6 mouse assessed as reduction in tumor weight at 45 mg/kg, po qd administered for 2 weeks and measured post-treatment. The format is functional, organism-based. A digest of the protocol: as §2
Assay [10] concerns Mus musculus. Put plainly: In vivo inhibition of IDO1/2/TDO in C57BL/6 mouse assessed as decrease in LPS-stimulated kynurenine pathway by measuring decrease in ratio of kynurenine to tryptophan level in serum at 60 mg/kg, ig pretreated for 24 hrs with Escherichia coli LPS followed by compound treatment measured at 24 hrs post-treatment by HPLC analysis. The format is functional, organism-based. A digest of the protocol:
as §1

The target in assay [11] is T2, Indoleamine 2,3-dioxygenase 2 (Homo sapiens) (UniProt Q6ZQW0).
T2 sequence (whole entry): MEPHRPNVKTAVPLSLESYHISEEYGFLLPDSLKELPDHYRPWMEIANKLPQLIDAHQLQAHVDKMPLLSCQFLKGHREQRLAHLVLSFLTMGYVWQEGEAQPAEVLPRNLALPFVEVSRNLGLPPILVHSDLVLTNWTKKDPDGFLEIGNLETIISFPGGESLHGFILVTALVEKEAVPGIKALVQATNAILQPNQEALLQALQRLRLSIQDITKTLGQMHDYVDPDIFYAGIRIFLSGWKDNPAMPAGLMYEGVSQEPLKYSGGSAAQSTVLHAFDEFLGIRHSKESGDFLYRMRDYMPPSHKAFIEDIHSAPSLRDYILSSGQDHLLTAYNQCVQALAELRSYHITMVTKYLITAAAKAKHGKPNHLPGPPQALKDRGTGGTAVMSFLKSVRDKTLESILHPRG
The experiment in a line: Binding affinity to human IDO2 at 200 uM by STD NMR spectrometry analysis.

Assay [12] has as its system H22. The experiment in a line: Antitumor activity against mouse H22 cells implanted in Kunming mouse assessed as reduction in tumor volume at 45 mg/kg, po qd administered for 2 weeks and measured at 2 days interval during compound dosing relative to control. The format is functional. On the set-up: scale not given: the % may be the effect or the level left. A digest of the protocol:
as §2

Assay [13] deals with Rattus norvegicus. The experiment in a line: In vivo inhibition of IDO1/2/TDO in Sprague-Dawley rat assessed as increase in tryptophan level in lung at 30 mg/kg, ig administered as single dose by LC-MS analysis. The class given is functional, organism-based. A digest of the protocol:
as §3

Assay [14] concerns Lewis lung carcinoma cell line. Put plainly: Antitumor activity against mouse LLC cells implanted in C57BL/6 mouse assessed as reduction in tumor volume at 45 mg/kg, po qd administered for 2 weeks and measured at 2 days interval during compound dosing relative to control. The format is functional. Set-up: scale not given: the % may be the effect or the level left. A digest of the protocol: as §2

Assay [15] addresses T1, Tryptophan 2,3-dioxygenase. The experiment in a line: Inhibition of human TDO transfected in HEK293 cells assessed as reduction in kynurenine production using L-tryptophan as substrate incubated for 12 hrs. The format is cell-based. A digest of the protocol:
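U87 MG cells (hIDO2) or HEK293 cells (hTDO) were transiently transfected at 80% confluence, with empty vector as control. After 18 h, cells were seeded 2.5 × 10⁴/well in medium with 200 μM L-Trp. Compound serial dilutions were added after a further 6 h (IDO2) or 12 h (TDO). Reactions were stopped 24 h (IDO2) or 8 h (TDO) later with TCA, heated 65 °C 15 min, and Kyn read with DMAB at 492 nm. IC50 by nonlinear regression.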
Target sequence in this assay (P48775 whole entry): as the sequence (P48775 whole entry, looked up) above

The structures appear in SMILES notation. pIC50: −log10 of the molar value. Active and inactive are the calls of the source. The calls are words filed in the database; no cut-off is given here.

Consider `CN1CCN(Cc2ccc3nc4n(c(=O)c3c2)-c2ccc(F)cc2C4=O)CC1`, for which the inhibition entry with Mus musculus [1], in the assay with Mus musculus [5], with Rattus norvegicus [6], in the assay with Mus musculus [10] and in the assay on Rattus norvegicus [13] was “Active” in each case. Further, the result (in assay [2]; in the assay on Mus musculus [3]; with Mus musculus [8]; in [9]; in [11]) was Active. The Activity in the assay on H22 [4] is 55.4%; with H22 [12], 47.3%; in assay [14] it was 56.2%. Besides, the outcome in [7] was inactive. The pIC50 in assay [15] was 7.05.

Values taken from ChEMBL document CHEMBL4354812, “N-Benzyl/Aryl Substituted Tryptanthrin as Dual Inhibitors of Indoleamine 2,3-Dioxygenase and Tryptophan 2,3-Dioxygenase” (J Med Chem, 2019).
